Reference: ChEMBL document CHEMBL3525910, “Pharmacokinetics of oral D-serine in D-amino acid oxidase knockout mice” (Drug Metab Dispos, 2012)

Experiments:
Type in all cases: ADME, organism-based
[1] = Tmax in wild-type mouse at 30 mg/kg, po; set-up: dose 30 mg/kg, route oral; conditions: in vivo
In short: (§1)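 Mice (wild-type 129SvEv or DAAO knockout; n = 3–6 per time point, n = 2 at 120 and 240 min for the group also given CBIO 30 mg/kg in 10% DMSO/0.9% saline) dosed orally, 10 ml/kg, with D-serine 30 mg/kg. Cardiac-puncture blood taken at 30, 60, 120, 240 min into heparin tubes and spun to plasma. Methanol extraction, derivatization, then HPLC fluorescence (ex 344/em 443 nm). Parameters from noncompartmental analysis.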

[2] = Tmax in wild-type mouse at 30 mg/kg, po in presence of CBIO; set-up: dose 30 mg/kg, route oral; conditions: in vivo; in short: as §1
[3] = Tmax in DAAO knockout mouse at 30 mg/kg, po; set-up: dose 30 mg/kg, route oral; conditions: in vivo; in short: as §1
[4] = Cmax in wild-type mouse at 30 mg/kg, po; set-up: dose 30 mg/kg, route oral; conditions: in vivo; in short: as §1
[5] = Cmax in wild-type mouse at 30 mg/kg, po in presence of CBIO; set-up: dose 30 mg/kg, route oral; conditions: in vivo; in short: as §1
[6] = Cmax in DAAO knockout mouse at 30 mg/kg, po; set-up: dose 30 mg/kg, route oral; conditions: in vivo; in short: as §1
[7] = Elimination half life in wild-type mouse at 30 mg/kg, po; set-up: dose 30 mg/kg, route oral; conditions: in vivo, read-out: beta t1/2 (converted); in short: as §1
[8] = Elimination half life in wild-type mouse at 30 mg/kg, po in presence of CBIO; set-up: dose 30 mg/kg, route oral; conditions: in vivo, read-out: beta t1/2 (converted); in short: as §1
[9] = Elimination half life in DAAO knockout mouse at 30 mg/kg, po; set-up: dose 30 mg/kg, route oral; conditions: in vivo, read-out: beta t1/2
In short: (§2)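 DAAO knockout mice were dosed orally (10 ml/kg) with D-serine 30 mg/kg, n = 3–6 per time point, and plasma was taken at 30–240 min. D-serine was measured by methanol extraction, derivatization and reversed-phase HPLC with fluorescence detection. Cmax and Tmax are observed values. t½ = 0.693/λz with uniform weighting. AUClast is by the log-linear trapezoidal rule, with variance by Bailer's method.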

[10] = AUC (0 to last) in wild-type mouse at 30 mg/kg, po; set-up: time 0 - last, dose 30 mg/kg, route oral; conditions: plasma; in short: as §1
[11] = AUC (0 to last) in wild-type mouse at 30 mg/kg, po in presence of CBIO; set-up: time 0 - last, dose 30 mg/kg, route oral; conditions: plasma; in short: as §1
[12] = AUC (0 to last) in DAAO knockout mouse at 30 mg/kg, po; set-up: time 0 - last, dose 30 mg/kg, route oral; conditions: plasma; in short: as §2
[13] = AUC (0 to infinity) in wild-type mouse at 30 mg/kg, po; set-up: time infinity, dose 30 mg/kg, route oral; conditions: plasma; in short: as §1
[14] = AUC (0 to infinity) in wild-type mouse at 30 mg/kg, po in presence of CBIO; set-up: time infinity, dose 30 mg/kg, route oral; conditions: plasma; in short: as §1
Cerebellum [15] = experiment: Drug uptake in wild-type mouse cerebellum at 30 mg/kg, po after 1 hr; set-up: dose 30 mg/kg, route oral; conditions: in vivo
In short: (§3)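 Wild-type or DAAO knockout mice were given D-serine 30 mg/kg orally. At 1 h, cerebellum and frontal cortex were excised, weighed and frozen at −80°C. Tissue was homogenized and sonicated in 20 volumes (w/v) methanol and spun at 50,000g for 15 min at 4°C. The supernatant was dried, derivatized for 2 min at room temperature, and D-serine was quantified by C18 HPLC with fluorescence detection.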

Cerebellum [16] = experiment: Drug uptake in DAAO knockout mouse cerebellum at 30 mg/kg, po after 1 hr; set-up: dose 30 mg/kg, route oral; conditions: in vivo; in short: as §3
Cortex [17] = experiment: Drug uptake in wild-type mouse cortex at 30 mg/kg, po after 1 hr; set-up: dose 30 mg/kg, route oral; conditions: in vivo; in short: as §3
Cortex [18] = experiment: Drug uptake in DAAO knockout mouse cortex at 30 mg/kg, po after 1 hr; set-up: dose 30 mg/kg, route oral; conditions: in vivo; in short: as §3

**Q.** Which results are given for `N[C@H](CO)C(=O)O` [(D)-SERINE]?
**A.** Tmax [1]: 0.7 h; Tmax [2]: 1 h; Tmax [3]: 2.7 h; Cmax [4]: 19600 ng/mL; Cmax [5]: 24300 ng/mL; Cmax [6]: 27800 ng/mL; half-life [7]: 1.2 h; half-life [8]: 1.5 h; half-life [9]: > 10 h; AUC(0-t) [10]: 40600 ng·h/mL; AUC(0-t) [11]: 65800 ng·h/mL; AUC(0-t) [12]: 95800 ng·h/mL; AUC(0-inf) [13]: 46000 ng·h/mL; AUC(0-inf) [14]: 80900 ng·h/mL; Drug uptake (Cerebellum [15]): Not Active; Drug uptake (Cerebellum [16]): Active; Drug uptake (Cortex [17]): Active; Drug uptake (Cortex [18]): Active
